Measurements reported in ChEMBL document CHEMBL1137676, “Nitroimidazolyl-1,3,4-thiadiazole-based anti-leishmanial agents: synthesis and in vitro biological evaluation” (Eur J Med Chem, 2009).
pIC50: −log10 of the molar value. Activity calls are given as the source filed them. No cut-off for these calls is given here.

Columns and labels:
[1] = Cytotoxicity against mouse peritoneal macrophages assessed as cell viability after 24 hrs by MTT assay; format: cell-based; set-up: concentration or dose not given beside the values; conditions: peritoneal macrophage cell
In short: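 Mouse peritoneal macrophages were plated at 2 × 10⁵ cells/well. After adherence, the medium was replaced with compound-containing medium for 24 h at 37 °C, 5% CO₂, with medium-plus-DMSO controls. Viability was read by MTT colorimetric assay.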

Leishmania major [2] = test: Antileishmanial activity against promastigote form of Leishmania major MRHO/IR/75/ER after 24 hrs by MTT assay; format: functional, organism-based
In short: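 Early-log promastigotes (2 × 10⁶/mL) were incubated with serial drug dilutions for 24 h at 25 °C in phenol red-free RPMI 1640 with 10% FBS, 2 mM glutamine and antibiotics, pH ~7.2. MTT at 0.5 mg/mL was added for 4 h at 37 °C, formazan was dissolved in DMSO and read at 492 nm. Controls received medium plus DMSO. IC₅₀ came from linear regression over ≥2 independent triplicate experiments, given as mean ± SD.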

Leishmania major [3] = test: Antileishmanial activity against amastigote form of Leishmania major MRHO/IR/75/ER in mouse peritoneal macrophages assessed as decrease in macrophage infectivity after 24 hrs; format: functional, organism-based
In short: (§1)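 Mouse peritoneal macrophages were seeded on glass coverslips at 1 × 10⁶ per well, and non-adherent cells were washed off after 1 h. Stationary-phase promastigotes were added at 3 per macrophage for 2 h at 37 °C in CO₂, then unbound parasites were washed away. Cells got drug-containing medium for 24 h and were then methanol-fixed and Giemsa-stained, counting 60 cells per well. Infectivity index = % infected macrophages × mean amastigotes per infected cell. Two sets of experiments were run.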

Leishmania major [4] = test: Antileishmanial activity against amastigote form of Leishmania major MRHO/IR/75/ER in mouse peritoneal macrophages assessed as decrease in infectivity index after 24 hrs; format: functional, organism-based; in short: as §1
Leishmania major [5] = test: Antileishmanial activity against amastigote form of Leishmania major MRHO/IR/75/ER in mouse peritoneal macrophages assessed as decrease in number of amastigotes per macrophage after 24 hrs; format: functional, organism-based; in short: as §1
[6] = Leishmania major, MRHO/IR/75/ER, 24 h

Compound | Activity [1] | pIC50 (Leishmania major [2]; [6]) | Activity (Leishmania major [3]) | Activity (Leishmania major [4]) | Activity (Leishmania major [5]) | pIC50 (Leishmania major [2])
Cn1c([N+](=O)[O-])cnc1-c1nnc(N2CCN(C(=O)c3ccc(Cl)cc3)CC2)s1 | Non-toxic | 4.37 | – | – | – | –
Cn1c([N+](=O)[O-])cnc1-c1nnc(N2CCN(C(=O)c3ccc(Cl)s3)CC2)s1 | Non-toxic | 5.03 | Active | Active | Active | –
Cn1c([N+](=O)[O-])cnc1-c1nnc(N2CCN(C(=O)c3ccccc3)CC2)s1 | Non-toxic | 4.98 | Active | Active | Active | –
Cn1c([N+](=O)[O-])cnc1-c1nnc(N2CCN(C(=O)c3ccccc3Cl)CC2)s1 | Non-toxic | 4.69 | – | – | – | –
MEGLUMINE ANTIMONATE | 40% | – | – | – | – | 4.09
Cn1c([N+](=O)[O-])cnc1-c1nnc(N2CCN(C(=O)c3ccc(Br)s3)CC2)s1 | Non-toxic | 4.80 | – | – | – | –
Cn1c([N+](=O)[O-])cnc1-c1nnc(N2CCN(C(=O)c3cccs3)CC2)s1 | Non-toxic | 4.59 | – | – | – | –
Cn1c([N+](=O)[O-])cnc1-c1nnc(N2CCN(C(=O)c3cccc(Cl)c3)CC2)s1 | Non-toxic | 4.75 | – | – | – | –
